# Screens deposited in PubChem by several laboratories.
# CHOP UPR activ: activators of apoptotic CHOP UPR arm, primary screen, cell-based, CHO-CHOP luciferase reporter, luminescence, uHTS; UPR activation; percent of tunicamycin response over DMSO baseline; activation, % at 10 µM; 330,000 tested, 0.34% active;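 active = at 10 µM dose, activation of 40% or more, normalized to positive control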;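 also: 100% = tunicamycin at 10 µg/mL and 0% = DMSO alone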
#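 assay system = CHO CHOP reporter cells | amount = 500 CHO-CHOP cells per well | buffer or medium = F12 with 10% FBS | incubation = 16-18 h cell attachment, then 6 h compound exposure, 37 °C | detection = luminescence read with Steady-Glo | read-out = percent activation relative to tunicamycin control | controls = tunicamycin high control, DMSO low control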
# p-CIP stab down: p/CIP-EGFP fusion destabilizers, primary screen, fluorescence, F442A cells. decrease of EGFP signal, % at 10 µM. 16 h. AID 1984, 2009. Q05BA5. 290,000 tested, 0.01% active;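 active = EGFP signal decrease of at least 30% at 10 µM or well 3 SD below plate mean, unless failing retest; inactive = the rest, including hits failing retest or dose response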
# Target sequence (Q05BA5 1-1403): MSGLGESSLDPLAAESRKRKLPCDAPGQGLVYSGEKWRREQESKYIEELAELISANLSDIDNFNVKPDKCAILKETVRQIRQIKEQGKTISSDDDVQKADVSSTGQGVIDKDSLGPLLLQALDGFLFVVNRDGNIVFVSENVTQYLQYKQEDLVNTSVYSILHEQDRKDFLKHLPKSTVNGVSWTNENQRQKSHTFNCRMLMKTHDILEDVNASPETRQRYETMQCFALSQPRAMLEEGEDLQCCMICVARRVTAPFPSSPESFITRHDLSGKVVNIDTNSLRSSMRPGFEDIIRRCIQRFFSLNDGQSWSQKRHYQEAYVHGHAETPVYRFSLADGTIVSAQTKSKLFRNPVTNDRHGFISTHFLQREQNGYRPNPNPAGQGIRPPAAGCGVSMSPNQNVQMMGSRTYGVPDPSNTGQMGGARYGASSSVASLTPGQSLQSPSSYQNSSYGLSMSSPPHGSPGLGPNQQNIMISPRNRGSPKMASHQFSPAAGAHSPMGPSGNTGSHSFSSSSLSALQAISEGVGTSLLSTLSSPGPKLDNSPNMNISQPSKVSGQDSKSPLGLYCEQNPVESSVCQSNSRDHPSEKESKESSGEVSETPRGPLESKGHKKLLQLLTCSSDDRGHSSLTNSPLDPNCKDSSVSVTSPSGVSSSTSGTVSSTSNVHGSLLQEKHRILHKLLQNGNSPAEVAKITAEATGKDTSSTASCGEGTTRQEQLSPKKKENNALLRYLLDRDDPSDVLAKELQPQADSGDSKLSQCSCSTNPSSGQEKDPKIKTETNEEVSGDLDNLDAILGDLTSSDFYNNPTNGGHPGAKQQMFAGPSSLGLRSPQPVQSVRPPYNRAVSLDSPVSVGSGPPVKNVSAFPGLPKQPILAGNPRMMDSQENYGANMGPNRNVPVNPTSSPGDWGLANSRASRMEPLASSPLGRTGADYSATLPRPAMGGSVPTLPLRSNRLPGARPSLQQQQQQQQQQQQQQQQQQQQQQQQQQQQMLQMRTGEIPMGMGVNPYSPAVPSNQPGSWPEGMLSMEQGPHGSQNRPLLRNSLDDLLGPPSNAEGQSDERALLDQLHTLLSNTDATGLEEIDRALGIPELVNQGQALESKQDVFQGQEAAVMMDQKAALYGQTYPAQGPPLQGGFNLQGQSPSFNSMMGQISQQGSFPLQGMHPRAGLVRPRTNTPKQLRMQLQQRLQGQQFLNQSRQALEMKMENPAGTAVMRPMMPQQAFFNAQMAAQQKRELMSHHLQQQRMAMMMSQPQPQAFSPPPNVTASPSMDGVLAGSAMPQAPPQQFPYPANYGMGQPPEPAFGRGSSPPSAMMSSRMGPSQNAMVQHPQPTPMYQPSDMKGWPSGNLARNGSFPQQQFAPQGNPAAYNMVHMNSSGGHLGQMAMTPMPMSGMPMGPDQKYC
# CHOP inhibitor: inhibitors of CHOP promoter induction, primary screen, cell-based, unfolded protein response, luciferase reporter. CHO-K1 CHOP-promoter luciferase, tunicamycin-induced, 15-18 h. inhibition, % at 10 µM. 220,000 tested, 3.8% active;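 active = compounds that reduced the stress-induced luciferase reporter signal by more than about 70% of percent inhibition, limit read from the data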;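 also: 0% = tunicamycin plus vehicle and 100% = wells without tunicamycin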
# Beta2AR agonist: beta2AR agonists driving receptor internalization, primary screen, cell-based, FAP fluorogen, flow cytometry; Am2.2-beta2AR cells; response, % (no concentration beside the values); 340,000 tested, 0.43% active;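 active = response above a set limit, near 3 SD of response in nonfluorescent compounds, cut at about 42% in these data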
# Dynein transport: inhibitors of GR-EGFP nuclear translocation, primary screen, dynein cargo transport inhibitor project, imaging, high-content, 3617.4 mouse cells; test concentration mostly 20 µM; stimulated with dexamethasone, 1 µM; active compounds read low; z-score, hits read low; 220,000 tested, 0.47% active;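 active = plate z-score of nuclear minus cytoplasmic receptor signal below a set negative limit, without overly bright fluorescence or cell loss, cut at about -3.5 in these data, passing the limit was not always enough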;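 also: z-score of nuclear minus cytoplasmic ring GR-EGFP intensity difference per well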
#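 medium = tetracycline-free induction medium containing charcoal-stripped FBS | probe or stimulus = dexamethasone, 1.0 µM final | timing = 48 h induction, then 1 h compound, then 30 min agonist, 37 °C | detection = automated 10x imaging of fixed Hoechst-stained cells | read-out basis = nuclear versus cytoplasmic GR-EGFP signal, averaged per well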
# XBP1 UPR activ: activators of adaptive XBP1 UPR arm, primary screen, cell-based, CHO-XBP1 luciferase reporter, luminescence, uHTS. IRE1-XBP1 UPR activation; percent of tunicamycin response, DMSO as zero. activation, % at 20 µM. 330,000 tested, 0.33% active. AID 463104, 2010;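 active = versus positive control, 20 µM dose yields 30% or more activation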;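 also: 100% = tunicamycin at 10 µg/mL and 0% = DMSO only wells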
#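 Material: CHO cell line with stable XBP1 luciferase reporter; schedule: 16-18 h cell attachment at 37 °C, then 6 h compound exposure; signal: glow luminescence from Steady-Glo reagent; medium: serum-containing F12 medium, 10% FBS; benchmarks: tunicamycin 10 µg/mL and vehicle-only wells; read-out: percent activation relative to tunicamycin reference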
# Dynein confirm: dynein cargo transport inhibitors, GR-EGFP translocation, confirmation, imaging, high-content imaging, GR-EGFP cells. calls only at 20 µM. 1,000 tested, 69% active. shares compounds with Dynein transport. 3617.4 GR-EGFP nuclear translocation imaging, dexamethasone-induced;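 active = inhibition of receptor movement into the nucleus at or above a set limit in both runs, with normal cell brightness and cell count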;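 also: dexamethasone at 1 µM final in well for 30 min; nuclear minus cytoplasmic GR-EGFP mean intensity difference in channel 2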
# Active calls of the source: *; i = inactive; ? = inconclusive; nt = no result given; + = active, no number. This excerpt belongs to a sample that is enriched for hits.
SMILES,CHOP UPR activ,p-CIP stab down,CHOP inhibitor,Beta2AR agonist,Dynein transport,XBP1 UPR activ,Dynein confirm
CCOc1ccc(-c2nc(C#N)c(N3CCCCCC3)o2)cc1,0,-3,44,-7,0.024,3,nt
O=C(Cn1sc2ccccc2c1=O)NC12CC3CC(CC(C3)C1)C2,31,-10,90*,3,-5.1*,2,i
CCc1c(C)c(C#N)c2nc3ccccc3n2c1-n1nc(C)cc1C,0,-5,-4,1,-0.42,-2,nt
COc1ccc(/C=c2\s/c(=C/C(=O)c3ccc(C)cc3)[nH]c2=O)cc1OC,3,-8,100*,-21,-6.6,1,i
CCOC(=O)c1c(NC(=S)N2CCCCC2)sc2c1CCN(C(=O)OCC)C2,3,-15,32,18,-3.6*,18,+
O=C1C=C(NC2=CC3OC(c4ccccc4)OCC3OC2=O)CCC1 (stereo unspecified),nt,-7,95*,6,-4.4*,nt,+
Cc1cc(C)c2[nH]c(C(=O)Nc3ccc(F)cc3Br)cc2c1,3,2,nt,5,nt,-1,nt
COc1ccc(-c2csc3ncnc(Cl)c23)cc1,0,-16,2,3,-4.1*,3,i
Nc1nc(Nc2ccccc2)n[nH]1,1,-2,13,-6,-0.1,-4,nt
O=C(O)c1cc(NC(=O)c2ccc([N+](=O)[O-])cc2)cc(NC(=O)c2ccc([N+](=O)[O-])cc2)c1,1,-3,nt,-7,nt,-5,nt
CCC1(c2ccc(F)cc2)NC(=O)N(CC(=O)N(CCC#N)c2ccccc2)C1=O (stereo unspecified),2,-2,nt,0,nt,3,nt
CC(C)(C)c1ccc(/C=N/NC(=S)NCc2ccccc2)cc1,1,-5,65,-2,3,2,nt
Cc1cccc(NC(=O)CCC(=O)OCC(=O)c2ccc(Oc3ccc([N+](=O)[O-])cc3)cc2)c1,4,2,10,-1,-4.4*,-4,?
CCOCCCNC(=S)NCCCNc1nc2c(C)cc(C)cc2cc1C#N,nt,-12,3,16,-0.55,nt,nt
O=C(c1ccc(S(=O)(=O)Cc2cc(F)ccc2F)c([N+](=O)[O-])c1)N1CCCC1,2,-2,-8,-1,-4.6*,-2,+
Cc1nnc(NC(=O)CC(NC(=O)C(F)(F)F)c2ccccc2)s1 (stereo unspecified),3,1,10,-15,-0.18,-1,nt
CCCC(=O)OCCNc1cc(SCc2ccco2)c2nonc2c1[N+](=O)[O-],-4,-15,13,64*,-3.9*,-4,+
O=S1(=O)CCC(NC(=S)SCCOc2ccccc2)C1 (stereo unspecified),12,-17,60,15,-3.9*,-3,+
CC(=O)O[C@@H]1C[C@H]2C(C)(C)C(=O)C=C[C@]2(C)[C@H]2CC[C@@]3(C)[C@H](c4ccoc4)OC(=O)[C@H]4O[C@]43[C@@]21C,1,-12,-27,3,-3.9*,0,+
Cc1cc(C)c(NC(=O)CN2C(=O)NC3(CCc4ccccc43)C2=O)c(Cl)c1 (stereo unspecified),0,nt,nt,0,nt,-3,nt
O=C(CN1C(=O)/C(=C2\SC(=S)N(C3CCS(=O)(=O)C3)C2=O)c2ccccc21)Nc1ccccc1 (stereo unspecified),4,12,20,12,-0.26,-2,nt
COc1ccc(S(=O)(=O)N2CCN(CC(=O)Nc3sccc3C(N)=O)CC2)cc1OC,-1,nt,nt,6,nt,-1,nt
O=C(O)c1cc2n(n1)C(C(F)(F)F)CC(C1CC1)N2 (stereo unspecified),0,17,15,1,1.6,0,nt
O=C(OCC(=O)c1ccc[nH]1)c1ccc(C(F)(F)F)cc1,1,nt,nt,-2,nt,1,nt
COC(=O)c1cn(NC(=O)/C=C/c2ccc(OC)c(OC)c2)c(=O)c2ccccc12,0,7,3,11,-0.087,-2,nt
SMILES,CHOP UPR activ,p-CIP stab down,CHOP inhibitor,Beta2AR agonist,Dynein transport,XBP1 UPR activ,Dynein confirm
CC[C@H](C)/C=C(C)/C=C/C(=O)Cc1cc(O)c(C)c(O)c1C=O,1,-8,-21,6,-3.8*,-1,+
Cc1ccc(Nc2nc(N)c([N+](=O)[O-])c(N3CCOCC3)n2)cc1C,10,-14,13,15,-0.12,2,nt
CCC(=O)OCCNc1cc(Sc2nc3ccccc3[nH]2)c2nonc2c1[N+](=O)[O-],nt,-2,109*,78*,-4.9*,nt,i
CN(C)CCNc1ccc2ncn3c4ccc(O)cc4c(=O)c1c23,nt,nt,nt,-216,nt,nt,nt
CCCn1nc([N+](=O)[O-])c(C(C#N)c2nc3ccccc3s2)c(Cl)c1=O (stereo unspecified),-2,6,36,20,-5.1*,0,+
CC(C)(C)c1ccc(OCCNCc2ccccc2)cc1,4,-3,nt,2,nt,1,nt
Cc1ccc(-c2cc(C(=O)N/N=C/c3ccccc3)n[nH]2)o1,0,5,nt,6,nt,-2,nt
c1cncc(-c2nc(-c3ccco3)cs2)c1,3,-4,-55,0,-4.5*,5,i
CC(=O)Nc1cccc(-c2cnc(N)c(C(=O)c3cccnc3)n2)c1,1,nt,nt,1,nt,-4,nt
Cc1noc(C)c1S(=O)(=O)N(C)CC(=O)Nc1ccc(F)cc1,0,-13,17,-1,-0.77,-3,nt
CC1(C)CC(=O)C(C=NCC2CCCO2)=C(O)C1 (stereo unspecified),-1,-25,-10,-6,2.1,0,nt
COCCNC(=O)CSc1cc(-c2ccccc2)c2ccc(OC)cc2n1,-1,5,37,2,-0.42,0,nt
CC1CCN(CCCNC(=O)c2ccc3c(Cl)c4c(nc3c2)CCCC4)CC1,1,-5,54,3,-5*,2,+
O=C(CSc1nnc(NC(=O)c2ccco2)s1)Nc1ccccc1Br,2,-2,nt,-3,nt,4,nt
Clc1ccc(-c2csc3ncnc(Cl)c23)cc1,-1,-4,41,4,-4*,1,+
